Reference: ChEMBL document CHEMBL4699489, “Optimized Opioid-Neurotensin Multitarget Peptides: From Design to Structure-Activity Relationship Studies” (J Med Chem, 2020)
pEC50, pKi: −log10 of the molar value. Numbered stars: 1 amine (or outer) side, 2 acyl side, 3 side chain; on linkers, the order of the positions; unused ones are H or OH. Square brackets hold non-standard residues; d marks the D form. Peptide text beside a SMILES is read from it. X1 = O=C1[C@@H](N[*:1])Cc2ccccc2CN1CCC(=O)[*:2]; X2 = O=C([C@@H]1Cc2cc(O)ccc2CN1[*:1])[*:2]; Dmt = Cc1cc(O)cc(C)c1C[C@H](N)C(=O)O; mTyr = N[C@@H](Cc1cccc(O)c1)C(=O)O; Tle = CC(C)(C)[C@H](N)C(=O)O; β3hK = NCCCC[C@H](N)CC(=O)O

Legend:
[1] = target: T1, Neurotensin receptor type 1 (Homo sapiens, UniProt P30989); assay: Displacement of [125I]-neurotensin from human recombinant NTS1 stably expressed in CHO-K1 cell membranes incubated for 60 mins by gamma counter method
[2] = target: Neurotensin receptor type 2 (Homo sapiens, UniProt O95665); assay: Displacement of [125I]-neurotensin from human recombinant NTS2 stably expressed in human 1321N1 cell membranes incubated for 60 mins by gamma counter method
[3] = target: T2, Kappa-type opioid receptor (Homo sapiens, UniProt P41145); assay: Agonist activity at human KOR stably expressed in CHO cell membranes assessed as stimulation of [35S]-GTPgammaS binding incubated for 1 hr by liquid scintillation counting assay; assay type: functional
Summary of the method: (§1)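 Membranes from CHO cells stably expressing hMOR, hDOR or hKOR, prepared in 20 mM HEPES, 10 mM MgCl2, 100 mM NaCl, pH 7.4. Membranes (5–10 μg) incubated with 0.05 nM [35S]GTPγS, 10 μM GDP and graded peptide concentrations, 60 min at 25 °C. Nonspecific binding with 10 μM GTPγS, basal without ligand. GF/B filtration, scintillation counting. EC50 and Emax by nonlinear regression; Emax relative to DAMGO, DPDPE or U69,593. Duplicate, three independent experiments.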

[4] = target: T3, Delta-type opioid receptor (Homo sapiens, UniProt P41143); assay: Agonist activity at human DOR stably expressed in CHO cell membranes assessed as stimulation of [35S]-GTPgammaS binding incubated for 1 hr by liquid scintillation counting assay; assay type: functional; summary of the method: as §1
Mu-type opioid receptor [5] = target: T4, Mu-type opioid receptor (Homo sapiens, UniProt P35372); assay: Agonist activity at human MOR expressed in human U2OS cells assessed as increase in beta arrestin2 recruitment incubated for 90 mins by pathhunter beta-arrestin assay relative to DAMGO; assay type: cell-based; details: filed as partial agonist
Summary of the method: (§2)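 U2OS cells stably coexpressing hMOR and enzyme acceptor-tagged β-arrestin-2, seeded at 5000 cells/well and kept 24 h at 37 °C. Graded peptide concentrations in PBS added for 90 min at 37 °C, then detection mix for 60 min at room temperature. Chemiluminescence read-out. EC50 and Emax (relative to DAMGO) by nonlinear regression. Duplicate, three independent experiments.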

[6] = target: T2, Kappa-type opioid receptor; assay: Agonist activity at human KOR stably expressed in CHO cell membranes assessed as stimulation of [35S]-GTPgammaS binding incubated for 1 hr by liquid scintillation counting assay relative to U69593; assay type: functional; details: time 60.0 min; summary of the method: as §1
[7] = target: T3, Delta-type opioid receptor; assay: Agonist activity at human DOR stably expressed in CHO cell membranes assessed as stimulation of [35S]-GTPgammaS binding incubated for 1 hr by liquid scintillation counting assay relative to DPDPE; assay type: functional; details: filed as agonist, time 60.0 min; summary of the method: as §1
[8] = target: T3, Delta-type opioid receptor; assay: Displacement of [3H]-Diprenorphine from recombinant human delta opioid receptor expressed in CHO cell membrane incubated for 60 mins by liquid scintillation counting method; assay type: cell membranes
Summary of the method: (§3)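 Membranes from CHO-hMOR, -hDOR or -hKOR cells, homogenized and washed in 50 mM Tris-HCl pH 7.4. Membranes (15–20 μg) incubated with [3H]DAMGO (MOR), [3H]diprenorphine (DOR) or [3H]U69,593 (KOR) plus graded peptide, 60 min at 25 °C. Nonspecific binding with 1–10 μM of the unlabelled ligand. GF/C filtration, scintillation counting. Ki by Cheng–Prusoff. Duplicate, three independent experiments.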

Mu-type opioid receptor [9] = target: T4, Mu-type opioid receptor; assay: Potency index, ratio of PK20 Ki to test compound Ki for displacement of [3H]-DAMGO from recombinant human mu opioid receptor expressed in CHO cell membranes
Mu-type opioid receptor [10] = target: T4, Mu-type opioid receptor; assay: Agonist activity at human MOR stably expressed in CHO cell membranes assessed as stimulation of [35S]-GTPgammaS binding incubated for 1 hr by liquid scintillation counting assay; assay type: functional; summary of the method: as §1
[11] = target: T1, Neurotensin receptor type 1; assay: Agonist activity at human NTS1 expressed in HEK293 cells co-expressing Galphaq/RlucII/GFP10-Ggamma1/Gbeta1 assessed as increase in Galphaq activation incubated for 10 mins in presence of coelenterazine 400A by BRET assay; assay type: cell-based
Mu-type opioid receptor [12] = target: T4, Mu-type opioid receptor; assay: Agonist activity at human MOR expressed in CHO cell membranes assessed as stimulation of [35S]-GTPgammaS binding incubated for 1 hr by liquid scintillation counting assay relative to DAMGO; assay type: functional; details: filed as agonist, time 60.0 min; summary of the method: as §1
Mu-type opioid receptor [13] = target: T4, Mu-type opioid receptor; assay: Agonist activity at human MOR expressed in human U2OS cells assessed as increase in beta arrestin2 recruitment incubated for 90 mins by pathhunter beta-arrestin assay; assay type: cell-based; summary of the method: as §2
Mu-type opioid receptor [14] = target: T4, Mu-type opioid receptor; assay: Displacement of [3H]-DAMGO from recombinant human mu opioid receptor expressed in CHO cell membrane incubated for 60 mins by liquid scintillation counting method; assay type: cell membranes; summary of the method: as §3
[15] = target: T1, Neurotensin receptor type 1; assay: Agonist activity at human NTS1 expressed in HEK293 cells co-expressing Galphaq/RlucII/GFP10-Ggamma1/Gbeta1 assessed as increase in Gq activation incubated for 10 mins in presence of coelenterazine 400A by BRET assay relative to NT (8-13); assay type: cell-based
[16] = target: T2, Kappa-type opioid receptor; assay: Displacement of [3H]-U69593 from recombinant human kappa opioid receptor expressed in CHO cell membrane incubated for 60 mins by liquid scintillation counting method; assay type: cell membranes; summary of the method: as §3

T3 sequence (P41143 whole entry): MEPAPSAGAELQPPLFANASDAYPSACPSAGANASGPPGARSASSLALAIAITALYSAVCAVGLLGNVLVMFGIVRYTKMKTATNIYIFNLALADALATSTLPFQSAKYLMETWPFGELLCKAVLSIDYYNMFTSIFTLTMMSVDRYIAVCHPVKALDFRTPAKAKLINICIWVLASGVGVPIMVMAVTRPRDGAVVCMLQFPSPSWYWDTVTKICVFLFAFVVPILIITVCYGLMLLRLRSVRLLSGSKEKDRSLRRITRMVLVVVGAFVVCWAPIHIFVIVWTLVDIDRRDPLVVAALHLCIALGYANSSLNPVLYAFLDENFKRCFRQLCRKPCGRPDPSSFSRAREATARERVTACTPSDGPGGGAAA
T4 sequence (P35372 whole entry): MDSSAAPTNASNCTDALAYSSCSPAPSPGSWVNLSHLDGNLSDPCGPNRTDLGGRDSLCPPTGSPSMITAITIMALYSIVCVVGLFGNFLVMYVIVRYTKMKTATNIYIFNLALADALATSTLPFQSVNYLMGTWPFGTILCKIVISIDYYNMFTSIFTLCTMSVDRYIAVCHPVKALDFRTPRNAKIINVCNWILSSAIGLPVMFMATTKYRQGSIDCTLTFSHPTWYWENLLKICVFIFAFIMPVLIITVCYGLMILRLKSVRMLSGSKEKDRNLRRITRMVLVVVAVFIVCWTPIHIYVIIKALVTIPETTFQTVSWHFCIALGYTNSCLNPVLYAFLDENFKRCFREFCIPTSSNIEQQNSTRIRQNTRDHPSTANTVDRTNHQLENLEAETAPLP
T2 sequence (P41145 whole entry): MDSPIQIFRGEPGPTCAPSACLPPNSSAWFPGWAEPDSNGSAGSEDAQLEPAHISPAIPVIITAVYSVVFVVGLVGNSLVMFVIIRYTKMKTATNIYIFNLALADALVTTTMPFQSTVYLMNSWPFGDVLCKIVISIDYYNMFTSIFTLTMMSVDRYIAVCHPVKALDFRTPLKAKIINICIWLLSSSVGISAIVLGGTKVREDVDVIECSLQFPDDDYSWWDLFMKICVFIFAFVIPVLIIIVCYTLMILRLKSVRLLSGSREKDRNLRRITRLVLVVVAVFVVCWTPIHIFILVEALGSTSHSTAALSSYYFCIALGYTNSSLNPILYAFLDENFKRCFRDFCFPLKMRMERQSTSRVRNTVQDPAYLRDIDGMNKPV
T1 sequence (P30989 whole entry): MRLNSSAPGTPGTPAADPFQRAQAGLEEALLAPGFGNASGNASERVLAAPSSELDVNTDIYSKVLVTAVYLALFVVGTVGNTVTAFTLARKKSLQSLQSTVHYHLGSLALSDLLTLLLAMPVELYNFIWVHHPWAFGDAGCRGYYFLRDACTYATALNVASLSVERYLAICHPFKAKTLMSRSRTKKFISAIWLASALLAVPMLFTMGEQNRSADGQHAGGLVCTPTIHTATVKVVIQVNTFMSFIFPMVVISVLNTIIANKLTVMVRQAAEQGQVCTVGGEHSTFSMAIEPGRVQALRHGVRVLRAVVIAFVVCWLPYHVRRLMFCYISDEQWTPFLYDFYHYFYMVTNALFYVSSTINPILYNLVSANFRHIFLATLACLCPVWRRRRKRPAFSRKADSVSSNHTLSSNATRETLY
Chain of Neurotensin receptor type 2 (O95665 whole entry): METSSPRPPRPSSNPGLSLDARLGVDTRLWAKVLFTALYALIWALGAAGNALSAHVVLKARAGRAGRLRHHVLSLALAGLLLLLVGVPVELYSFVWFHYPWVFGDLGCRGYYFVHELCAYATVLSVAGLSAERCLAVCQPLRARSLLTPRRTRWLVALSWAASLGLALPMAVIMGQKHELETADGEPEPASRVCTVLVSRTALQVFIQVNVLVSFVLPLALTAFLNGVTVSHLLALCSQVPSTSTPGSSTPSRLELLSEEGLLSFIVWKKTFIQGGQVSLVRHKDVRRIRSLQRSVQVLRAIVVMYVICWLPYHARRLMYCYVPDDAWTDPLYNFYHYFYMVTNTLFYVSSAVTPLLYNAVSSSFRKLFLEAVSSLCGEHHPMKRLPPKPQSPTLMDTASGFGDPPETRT

Row | Structure (SMILES) | pKi [1] | pKi [2] | pEC50 [3] | pEC50 [4] | Emax (Mu-type opioid receptor [5]) [%] | Emax [6] [%] | Emax [7] [%] | pKi [8] | Ratio Ki (Mu-type opioid receptor [9]) | pEC50 (Mu-type opioid receptor [10]) | pEC50 [11] | Emax (Mu-type opioid receptor [12]) [%] | pEC50 (Mu-type opioid receptor [13]) | pKi (Mu-type opioid receptor [14]) | Emax [15] [%] | pKi [16]
1 | Cc1cc(O)cc(C)c1C[C@H](NC(=O)[C@@H]1CCCN1C(=O)[C@H](CCCNC(=N)N)NC(=O)C[C@@H](N)CCCNC(=N)N)C(=O)N[C@H](C(=O)N[C@@H](CC(C)C)C(=O)O)C(C)(C)C | 8.64 | 9.96 | – | – | – | – | – | – | – | – | – | – | – | – | – | –
2 | Cc1cc(O)cc(C)c1C[C@H](N)C(=O)N[C@H](CCCNC(=N)N)C(=O)N[C@H]1Cc2ccccc2CN(CCC(=O)N[C@@H](CCCNC(=N)N)C(=O)N[C@@H](CCCNC(=N)N)C(=O)N2CCC[C@H]2C(=O)N[C@@H](Cc2ccc(O)cc2)C(=O)N[C@H](C(=O)N[C@@H](CC(C)C)C(=O)O)C(C)(C)C)C1=O (H-[Dmt][dR][X1]RRPY[Tle]L-OH) | 9.37 | 10.05 | 6.29 | 6.52 | 72 | 34 | 106 | 7.25 | 2 | 7.89 | 9.62 | 94 | 5.88 | 8.88 | 111 | 7.10
3 | Cc1cc(O)cc(C)c1C[C@H](N)C(=O)N[C@H](CCCNC(=N)N)C(=O)N[C@H]1Cc2ccccc2CN(CCC(=O)N[C@@H](CCCCN)C(=O)N[C@@H](CCCCN)C(=O)N2CCC[C@H]2C(=O)N[C@@H](Cc2cccc(O)c2)C(=O)N[C@H](C(=O)N[C@@H](CC(C)C)C(=O)O)C(C)(C)C)C1=O (H-[Dmt][dR][X1]KKP[mTyr][Tle]L-OH) | 7.23 | 9.30 | 6.40 | 6.34 | 66 | 30 | 90 | 6.70 | 2 | 7.56 | 7.82 | 87 | 5.90 | 8.40 | 90 | 7.15
4 | CC(C)C[C@H](NC(=O)[C@@H](NC(=O)[C@H](Cc1ccc(O)cc1)NC(=O)[C@@H]1CCCN1C(=O)[C@H](CCCNC(=N)N)NC(=O)[C@@H](N)CCCNC(=N)N)C(C)(C)C)C(=O)O | – | – | – | – | – | – | – | – | – | – | – | – | – | – | 97 | –
5 | Cc1cc(O)cc(C)c1C[C@H](NC(=O)[C@@H]1CCCN1C(=O)[C@H](CCCCN)NC(=O)C[C@H](CCCCN)NC(=O)CCN1Cc2ccccc2C[C@H](NC(=O)[C@@H](CCCNC(=N)N)NC(=O)[C@@H](N)Cc2c(C)cc(O)cc2C)C1=O)C(=O)N[C@H](C(=O)N[C@@H](CC(C)C)C(=O)O)C(C)(C)C (H-[Dmt][dR][X1][β3hK]KP[Dmt][Tle]L-OH) | 7.82 | 9.49 | 6.62 | 6.61 | 69 | 36 | 97 | 7.31 | 2 | 7.18 | 8.74 | 97 | 5.52 | 8.15 | 112 | 6.68
6 | Cc1cc(O)cc(C)c1C[C@H](N)C(=O)N[C@H](CCCNC(=N)N)C(=O)N[C@H]1Cc2ccccc2CN(CCC(=O)N[C@@H](CCCCN)C(=O)N[C@@H](CCCCN)C(=O)N2CCC[C@H]2C(=O)N[C@@H](Cc2ccc(O)cc2)C(=O)N[C@H](C(=O)N[C@@H](CC(C)C)C(=O)O)C(C)(C)C)C1=O (H-[Dmt][dR][X1]KKPY[Tle]L-OH) | 8.64 | 9.54 | 5.78 | 5.88 | 67 | 31 | 87 | 6.67 | 2 | 7.19 | 9.59 | 99 | 5.61 | 8.31 | 99 | 6.70
7 | CC(C)C[C@H](NC(=O)[C@@H](NC(=O)[C@@H]1Cc2cc(O)ccc2CN1C(=O)[C@@H]1CCCN1C(=O)[C@H](CCCNC(=N)N)NC(=O)[C@@H](N)CCCNC(=N)N)C(C)(C)C)C(=O)O (H-RRP[X2][Tle]L-OH) | 5.18 | 6.88 | – | – | – | – | – | – | – | – | – | – | – | – | – | –
8 | Cc1cc(O)cc(C)c1C[C@H](N)C(=O)N[C@H](CCCNC(=N)N)C(=O)N[C@H]1Cc2ccccc2CN(CCC(=O)N[C@@H](CCCNC(=N)N)C(=O)N[C@@H](CCCNC(=N)N)C(=O)N2CCC[C@H]2C(=O)N[C@@H](Cc2cccc(O)c2)C(=O)N[C@H](C(=O)N[C@@H](CC(C)C)C(=O)O)C(C)(C)C)C1=O (H-[Dmt][dR][X1]RRP[mTyr][Tle]L-OH) | 7.91 | 9.48 | 6.37 | 6.75 | 81 | 28 | 110 | 7.22 | 2 | 8.19 | 8.17 | 95 | 6.44 | 8.76 | 95 | 7.70
9 | Cc1cc(O)cc(C)c1C[C@H](NC(=O)[C@@H]1CCCN1C(=O)[C@H](CCCNC(=N)N)NC(=O)[C@@H](N)CCCNC(=N)N)C(=O)N[C@H](C(=O)N[C@@H](CC(C)C)C(=O)O)C(C)(C)C | 7.87 | 8.52 | – | – | – | – | – | – | – | – | – | – | – | – | – | –
10 | Cc1cc(O)cc(C)c1C[C@H](N)C(=O)N[C@H](CCCNC(=N)N)C(=O)N[C@H]1Cc2ccccc2CN(CCC(=O)N[C@@H](CCCCN)C(=O)N[C@@H](CCCCN)C(=O)N2CCC[C@H]2C(=O)N2Cc3ccc(O)cc3C[C@H]2C(=O)N[C@H](C(=O)N[C@@H](CC(C)C)C(=O)O)C(C)(C)C)C1=O (H-[Dmt][dR][X1]KKP[X2][Tle]L-OH) | 5.17 | 7.12 | 5.81 | 6.07 | 66 | 20 | 91 | 6.68 | 2 | 7.34 | – | 94 | 5.66 | 8.20 | – | 6.82
11 | CC(C)C[C@H](NC(=O)[C@@H](NC(=O)[C@H](Cc1cccc(O)c1)NC(=O)[C@@H]1CCCN1C(=O)[C@H](CCCNC(=N)N)NC(=O)[C@@H](N)CCCNC(=N)N)C(C)(C)C)C(=O)O | 7.03 | 7.62 | – | – | – | – | – | – | – | – | – | – | – | – | – | –
